How the values were obtained:
[1] = Half life in simulated gastric fluid at 100 uM at pH 1.2 by HPLC analysis; assay type: physicochemical; settings: for t1/2: simulated gi fluid, pH 1.2, 100 µM
Summary of the method: (§1)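 Meropenem or prodrug at 100 µM final (from a 5.0 mM DMSO stock) incubated at 37 °C in triplicate in simulated gastric fluid pH 1.2, 100 mM MES pH 6.0, or pH 7.4 buffer, after 2 min buffer pre-warming. Aliquots taken at 0–120 min and injected directly onto reversed-phase HPLC with UV at 300 nm. Half-life, % prodrug remaining at 120 min, or species concentration over time was reported.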

Plasma = assay: (§2) Half life in human plasma at 5 mM by HPLC analysis; assay type: ADME, cell-free; settings: 5000 µM
[2] = Half life in HEPES buffer at 100 uM at pH 7.4 by HPLC analysis; assay type: physicochemical; settings: pH 7.4, 100 µM; summary of the method: as §1
[3] = Half life in Dunkin-Hartley guinea pig plasma at 5 mM by HPLC analysis; assay type: ADME, cell-free, Cavia porcellus; settings: for t1/2: 5000 µM
Summary of the method: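 Pooled plasma from female Dunkin Hartley guinea pigs was pre-warmed 2 min at 37 °C, then prodrug was added from a 5.0 mM stock. Runs were in triplicate. Aliquots were taken at 0, 2.5, 5, 10, 15 and 30 min, quenched with an equal volume of acetonitrile, filtered and analysed by reversed-phase HPLC at 300 nm for half-life.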

[4] = as §2; assay type: ADME, cell-free
[5] = Prodrug stability in HEPES buffer assessed as prodrug remaining at 100 uM after 120 mins at pH 7.4 by HPLC analysis; assay type: physicochemical; settings: pH 7.4, 2 h; summary of the method: as §1
[6] = Prodrug stability in MES buffer assessed as prodrug remaining at 100 uM after 120 mins at pH 6 by HPLC analysis; assay type: physicochemical; settings: pH 6, 2 h; summary of the method: as §1
[7] = Half life in MES buffer at 100 uM at pH 6 by HPLC analysis; assay type: physicochemical; settings: pH 6, 100 µM; summary of the method: as §1
[8] = Stability in HEPES buffer assessed as prodrug conversion to meropenem at pH 7.4 by HPLC analysis; assay type: physicochemical; summary of the method: as §1
[9] = Stability in HEPES buffer assessed as prodrug conversion to 1-Benzosuberol at pH 7.4 by HPLC analysis; assay type: physicochemical
[10] = Chemical stability of the compound in simulated gastric fluid assessed as compound remaining at 10 uM after 60 mins at pH 1.2; assay type: physicochemical; settings: read-out: Stability
[11] = Lipophilicity, log D of the compound; assay type: physicochemical; settings: octanol/water
[12] = Chemical stability of the compound in simulated gastric fluid assessed as drug degradation at 10 uM after 30 mins at pH 1.2; assay type: physicochemical; settings: read-out: Drug degradation

In the case of `C[C@@H](O)[C@H]1C(=O)N2C(C(=O)OCOC(=O)O[C@@H]3CCCCc4ccccc43)=C(S[C@@H]3CN[C@H](C(=O)N(C)C)C3)[C@H](C)[C@H]12`, the t1/2 [1] is reported as 11 min, the t1/2 (Plasma) is reported as 34 min and the t1/2 [2] is reported as 27 min. It also gave a t1/2 [3] of 0.9 min.

Work on `CC(C)OC(=O)OC(C)OC(=O)C1=C(S[C@@H]2CN[C@H](C(=O)N(C)C)C2)[C@H](C)[C@@H]2[C@@H]([C@@H](C)O)C(=O)N12` (some centres not stated) yielded a half-life at 100 µM ([1]; simulated gastric fluid, pH 1.2) of 9.8 min, a half-life at 5000 µM [4] of 11 min and a Stability ([5]; 2 h) of 87%. The Stability ([6]; 2 h) was 92% and the half-life at 5000 µM ([3]; Dunkin-Hartley) was 1.4 min.

Compound `C[C@@H](O)[C@H]1C(=O)N2C(C(=O)OCOC(=O)O[C@H]3CCc4ccccc43)=C(S[C@@H]3CN[C@H](C(=O)N(C)C)C3)[C@H](C)[C@H]12` has a t1/2 [2] of under 1 min.

With `C[C@@H](O)[C@H]1C(=O)N2C(C(=O)OCOC(=O)O[C@H]3CCCc4ccccc43)=C(S[C@@H]3CN[C@H](C(=O)N(C)C)C3)[C@H](C)[C@H]12` the t1/2 [2] was 1.4 min and the t1/2 [7] was 0.9 min.

With `C[C@@H](O)[C@H]1C(=O)N2C(C(=O)OCOC(=O)O[C@@H]3CCCc4ccccc43)=C(S[C@@H]3CN[C@H](C(=O)N(C)C)C3)[C@H](C)[C@H]12` the t1/2 [2] was 1.5 min and the t1/2 [7] was 0.96 min.

In the case of `C[C@@H](O)[C@H]1C(=O)N2C(C(=O)OCOC(=O)O[C@H]3CCCCc4ccccc43)=C(S[C@@H]3CN[C@H](C(=O)N(C)C)C3)[C@H](C)[C@H]12`, the Drug metabolism [8] is reported as “Active”, the t1/2 [1] is reported as 9.3 min and the t1/2 (Plasma) is reported as 44 min. The t1/2 [2] was 28 min, the Drug metabolism [9] was “Active” and the t1/2 [7] was 32 min. For the same compound, the t1/2 [3] was 1.3 min.

In the case of `CC(=O)N1C[C@@H](SC2=C(C(=O)OCOC(=O)O[C@H]3CCCCc4ccccc43)N3C(=O)[C@H]([C@@H](C)O)[C@H]3[C@H]2C)C[C@H]1C(=O)N(C)C`, the t1/2 [1] is reported as 7 min, the t1/2 [2] is reported as 28 min and the t1/2 [7] is reported as 28 min.

`C[C@@H](O)[C@H]1C(=O)N2C(C(=O)OCOC(=O)OC3Cc4ccccc4C3)=C(S[C@@H]3CN[C@H](C(=O)N(C)C)C3)[C@H](C)[C@H]12` gave a t1/2 [1] of 13 min, a t1/2 (Plasma) of 4.3 min and a Stability [5] of 70%. The Stability [6] was 96% and the t1/2 [3] was 0.9 min.

With `CC(OC(=O)O[C@H]1CCCCc2ccccc21)OC(=O)C1=C(S[C@@H]2CN[C@H](C(=O)N(C)C)C2)[C@H](C)[C@@H]2[C@@H]([C@@H](C)O)C(=O)N12` (mixture of isomers) the t1/2 [1] was 18 min, the t1/2 [2] was 64 min and the t1/2 [7] was 80 min.

Work on `C[C@@H](O)[C@H]1C(=O)N2C(C(=O)OCOC(=O)OC3CCc4ccccc4C3)=C(S[C@@H]3CN[C@H](C(=O)N(C)C)C3)[C@H](C)[C@H]12` (mixture of isomers) yielded a t1/2 [1] of 14 min, a t1/2 (Plasma) of 8.1 min and a Stability [5] of 78%. For the same compound, the Stability [6] was 93% and the t1/2 [3] was 1.7 min.

In the case of `C[C@@H](O)[C@H]1C(=O)N2C(C(=O)OCOC(=O)OC3CCCc4ccccc4C3)=C(S[C@@H]3CN[C@H](C(=O)N(C)C)C3)[C@H](C)[C@H]12` (mixture of isomers), the t1/2 [1] is reported as 21 min, the t1/2 (Plasma) is reported as 23 min and the Stability [5] is reported as 79%. It also gave a Stability [6] of 96% and a t1/2 [3] of 1.9 min.

For `CC(C)OC(=O)OC(C)OC(=O)C1=C(S[C@@H]2CN[C@H](C(=O)N(C)C)C2)[C@H](C)[C@@H]2[C@@H]([C@@H](C)O)C(=O)N12` (single isomer, unassigned; diastereomer 1), the t1/2 [1] was 8.8 min, the t1/2 (Plasma) was 108 min and the Stability ([5]; 2 h) was 90%. It also gave a Stability ([6]; 2 h) of 94% and a t1/2 [3] of 6.5 min.

`Nc1nc(/C(=C/CC(=O)O)C(=O)N[C@@H]2C(=O)N3C(C(=O)O)=CCS[C@H]23)cs1` [CEFTIBUTEN] showed a remaining at 1 h, 10 µM [10] of 94%.

Compound `C[C@@H](O)[C@H]1C(=O)N2C(C(=O)O)=C([C@H]3CCCO3)S[C@H]12` [FAROPENEM] has a remaining at 1 h, 10 µM [10] of 70%.

Work on `C[C@@H](O)[C@H]1C(=O)N2C(C(=O)O)=C(S[C@@H]3CN[C@H](C(=O)N(C)C)C3)[C@H](C)[C@H]12` [MEROPENEM] yielded a logD [11] of under 2.5, a degraded at 0.5 h, 10 µM [12] of 80% and a remaining at 1 h, 10 µM [10] of 5%.

Reference: ChEMBL document CHEMBL2412988, “Synthesis, pH-dependent, and plasma stability of meropenem prodrugs for potential use against drug-resistant tuberculosis” (Bioorg Med Chem, 2013)
